FXN GAA850 act: increases GAA850 frataxin promoter reporter activity | HEK293 lucGAA850 FXN promoter luciferase reporter, 24 h; percent of 10 µM SAHA response | activation, % at 6 µM | 0.56% of 360,000 active;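 active = activation above the average of all compounds screened plus 3 SD, cutoff fixed separately per campaign, cut at about 7.5% in these data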;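 also: 0% = DMSO wells and 100% = 10 µM SAHA wells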
JMJD2C inh: blocks human GASC-1 demethylase activity | Q9H3R0 | GST-JMJD2C(1-420) H3K9me3 demethylation, DELFIA europium | 0.069% of 330,000 active | inhibition, % at 2.35 µM;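 active = more than half of a compound's replicate wells show inhibition beyond 50%, single wells judged on their own value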;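 also: signal counts dimethyl H3K9 product captured on neutravidin plate; 0% = median of DMSO wells and 100% = 0.3 times that DMSO median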
SR-BI DiI-HDL act: enhances SR-BI lipid uptake from DiI-HDL; AID 504775; 0.096% of 320,000 active; CHO ldlA[mSR-BI] cells, DiI-HDL uptake fluorescence, 3 h; 100 = double the neutral-control signal; activation, % at 12.5 µM;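 active = mean replicate activation of at least 60% and every replicate at or above 60%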;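 also: 0% = median plate neutral-control signal and 100% = twice that signal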
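Assay system: CHO ldlA[mSR-BI] cells, LDL receptor-null, SR-BI overexpressing; medium: Ham's F12 with 0.5% BSA, HEPES 25 mM, pH 7.4; also added: DiI-HDL 10 µg/mL; timing: 3 h uptake period with compound, 37 °C; signal: DiI fluorescence, bottom read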
AHR act: human AHR activation | P35869 | AHR-responsive luciferase reporter cells, luminescence | activation, % at 5 µM | 2.5% of 320,000 active | AID 2796; in the data active = activation above about 47%;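 also: 0% = vehicle wells and 100% = reference agonist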
SR-BI DiI inh: blocks mouse SR-BI lipid uptake from DiI-HDL | Q61009 | ldlA[mSR-BI] CHO cells, DiI-HDL uptake fluorescence, 3 h | inhibition, % at 12.5 µM | 0.96% of 320,000 active;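 active = mean replicate inhibition of at least 70% and a set share of replicates each scoring 70 or more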;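 also: 0% = median of neutral control wells and 100% = median of positive control wells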
AHR act cf: human AHR activation, confirmation; 87% of 2,300 active; human cells, AHR-responsive luciferase reporter, luminescence; activation, % at 9 µM; AID 2845; shares compounds with AHR act; in the data active = activation above about 49%;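 also: HepG2 hepatoma cells carrying a DRE-driven firefly luciferase reporter; 0% = vehicle wells and 100% = reference agonist wells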
PXR counter: PXR activation, counter-screen for AHR activators. AID 434939. 88% of 2,300 active. shares compounds with AHR act. activation, % at 11.6 µM. cell-based PXR reporter, luciferase luminescence; in the data active = activation above about 11%;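 also: human hepatoma DPX-2 cells expressing full-length human PXR; 0% = DMSO and 100% = reference agonist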
Target sequence (O75469 whole entry, looked up): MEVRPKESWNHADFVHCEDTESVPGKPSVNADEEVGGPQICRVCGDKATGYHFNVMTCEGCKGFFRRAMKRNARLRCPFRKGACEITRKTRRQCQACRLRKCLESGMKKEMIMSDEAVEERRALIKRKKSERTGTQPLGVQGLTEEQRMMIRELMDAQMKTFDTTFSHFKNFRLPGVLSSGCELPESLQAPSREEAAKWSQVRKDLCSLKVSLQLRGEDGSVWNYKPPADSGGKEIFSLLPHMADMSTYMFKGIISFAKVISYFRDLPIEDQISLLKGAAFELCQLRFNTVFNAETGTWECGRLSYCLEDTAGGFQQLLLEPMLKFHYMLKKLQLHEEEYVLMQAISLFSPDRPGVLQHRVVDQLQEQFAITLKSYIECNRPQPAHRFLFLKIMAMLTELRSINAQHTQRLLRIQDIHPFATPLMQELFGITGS
Numbers without * were called inactive; i = inactive; ? = inconclusive; . = no result shown. Only some compounds are listed: those with a hit (about 3.7% of all), similar ones and a draw of the others.

SMILES	FXN GAA850 act	JMJD2C inh	SR-BI DiI-HDL act	AHR act	SR-BI DiI inh	AHR act cf	PXR counter
Cc1cccc(Nc2nc(N)nc(CSc3nccc(C)n3)n2)c1	1	-2	2	103*	-2	103*	119*
CCN(CC)c1nc2c3c(nc4c(c3c1C#N)CC(=O)N4c1ccc(Cl)cc1)NC(C)=N2	-4	-2	-3	7	3	.	.
COc1ccc(CC(=O)Nc2ccc(S(=O)(=O)N(C)C3CCN(C)CC3)cc2)cc1	1	.	20	0	-20	.	.
Brc1ccc(-c2csc(Nc3nc(-c4ccc(Br)cc4)cs3)n2)cc1	1	7	-36	85*	36	116*	17*
c1ccc(OCc2nnc3sc(-c4cccs4)nn23)cc1	2	1	8	139*	-8	81*	18*
CCc1cccc(-n2c(SCC(=O)c3c(N)n(C4CC4)c(=O)[nH]c3=O)nnc2N2CCOCC2)c1	-1	.	1	.	-1	.	.
CC(C(=O)Nc1nc(-c2ccc(F)c(F)c2)cs1)N1C(=O)C2CC=CCC2C1=O (stereo not given)	-1	-7	-34	2	34	.	.
Cc1ccc2c(c1)[C@@H]1[C@H](CO2)[C@H](c2ccccc2)[C@@]2(C)C(=O)N[C@H](C)C(=O)N12	0	2	2	0	2	.	.
Cn1c2c(c(=O)n3ncnc13)CCCC2	-1	1	21	1	-21	.	.
O=C(CC1Nc2cccc3cccc(c23)NC1=O)Nc1ccc(F)cc1 (stereo not given)	0	-23	-7	98*	7	104*	92*
C=CCn1c(NC(=O)c2ccccc2)nc2ccccc21	1	7	-16	87*	16	126*	33*
C=CCNC(=O)c1cnc(-c2ccccc2)nc1-c1ccccc1	1	-4	-5	4	5	.	.
CCOc1ccc2[nH]c(C(=O)N/N=C/c3ccc(OC)cc3)cc2c1	-2	-3	-9	.	9	.	.
O=C(NC(=S)Nc1ccccc1N1CCCC1)c1ccco1	3	1	-7	169*	7	124*	31*
OC[C@@H]1CN(Cc2ccc(-c3ccccc3)cc2)C[C@H](n2cnc3c(NC4CCC4)ncnc32)O1	-5	.	.	.	.	.	.
Cc1ccc(-c2nnc(-c3ccccc3)c(N3CCOCC3)n2)cc1	-1	-19	-45	3	45	.	.
Cc1cc(C)c(C)c(OCCn2ccnc2)c1	-1	-12	5	90*	-5	54*	14*
CC1CC(NC(=O)c2cnc3n(c2=O)CCS3)CC(C)(C)C1 (stereo not given)	-1	-28	-21	1	21	.	.
C[C@@H]1CCCCCCCCC(=O)OCCN(C(=O)OC(C)(C)C)[C@H](C)CCCCCCCCC(=O)OCCN(C(=O)OC(C)(C)C)[C@H](C)CCCCCCCCC(=O)OCCN1C(=O)OC(C)(C)C	.	36	.	0	.	.	.
COCCCNc1nc(-c2ccc(Cl)cc2)nc2ccccc12	5	1	-86	98*	86*	91*	30*
COCC(=O)N1CCc2ccc(NC(=O)c3ccc(C(F)(F)F)cc3)cc2C1	-1	1	-53	103*	53	73*	.
O=[N+]([O-])c1ccc(NCCc2ccccc2)c(Br)c1	.	10	-22	114*	22	104*	12*
CC(=O)c1c(C)[nH]c(C(=O)Nc2cc(F)ccc2C)c1C	-1	-10	-12	58*	12	.	.
COc1ccc(-c2sc3cc4c(cc3c2-c2ccc3c(c2)OCCO3)OCO4)cc1	0	12	1	8	-1	.	.
CCOC(=O)CNC(=O)Nc1cc(C(C)(C)C)nn1-c1ccccc1	1	-3	-11	0	11	.	.
SMILES	FXN GAA850 act	JMJD2C inh	SR-BI DiI-HDL act	AHR act	SR-BI DiI inh	AHR act cf	PXR counter
O=C1NCCC/C1=N\Nc1ccc(Br)cc1	2	30	16	119*	-16	124*	21*
O=C(CSc1nnc(-c2cccc(F)c2)o1)Nc1nncs1	3	i	20	3	-20	.	.
CN(C)c1ccc(NC(=O)/C=C/c2c(Cl)cccc2Cl)cc1	-2	-6	-71	100*	?	147*	87*
CCn1c(=O)cc(OCC(=O)NCc2ccc(C)o2)c2ccccc21	1	3	-14	96*	14	46	25*
COc1ccccc1NC(=O)CON=C(N)CC(=O)NC1CCCCC1	2	-7	16	2	-16	.	.
COc1ccccc1NC(=O)c1ccc(-n2ccnc2)c([N+](=O)[O-])c1	-1	-48	-35	95*	35	104*	20*
COc1ccccc1C(=O)Nc1ccc2c3c(cccc13)CC2	6	18	.	83*	.	35	85*
O=C(NC1=NCCS1)c1cc(-c2ccc(-c3ccccc3)cc2)nc2ccccc12	3	1	13	1	-13	.	.
CC(C)(C)C1CCC(=NNC(=O)CC(=O)NCc2ccccc2)CC1 (stereo not given)	2	8	7	3	-7	.	.
COc1cccc(C2CC(c3ccc(Br)cc3)=NN2C(=O)c2ccncc2)c1OC (stereo not given)	-1	6	-40	-3	40	.	.
Cc1ccccc1Cn1c(O)c(N=NC(=S)Nc2ccccc2F)c2ccccc21	0	-3	-46	28	46	.	.
Cc1nc(N)nc(Nc2ccc(Cl)cc2)c1Br	2	-1	-12	92*	12	99*	.
N#C/C(=C(/O)CSc1ccccn1)c1nc2ccccc2s1	4	3	23	51*	-23	.	.
CN(C)S(=O)(=O)Oc1ccsc1C(=O)Nc1cccc(Cl)c1	0	2	-17	22	17	.	.
O=C(Nc1ccc(Cl)c([N+](=O)[O-])c1)c1ccco1	2	4	5	-3	-5	.	.
O=C(CN1CCCCC1)Nc1c2c(nc3ccccc13)N(c1ccccc1)CC2	1	7	9	132*	-9	107*	38*
O=C(Nc1ccccc1C(=O)O)c1ccc2ccccc2n1	1	14	15	93*	-15	130*	32*
O=C(Nc1cc(F)c(Br)cc1F)c1ccc(Cl)cc1	3	-18	-33	83*	33	98*	31*
CC(NC(=O)c1cc(F)c(F)c(F)c1F)c1ccc(-n2ccnc2)cc1 (stereo not given)	0	-3	3	96*	-3	50*	18*
CCc1ccc(C(=O)CN(C#N)c2nc(C)cc(C)n2)cc1	3	3	-23	85*	23	63*	19*
O=C(Nc1ccc(Br)cc1)c1cccc(S(=O)(=O)Nc2cnc3ccccc3c2)c1	0	3	-2	83*	2	75*	12*
Cn1c(-c2ccsc2)c(-c2cccs2)c2cc(-c3cccc4[nH]ccc34)ccc21	1	0	-21	112*	21	101*	79*
CCc1nnc(NC(=O)CSc2ccc(Cl)cc2)s1	1	-14	5	3	-5	.	.
Cc1ccc2[nH]c(=O)c(-c3nc4cc(C)ccn4c3NCc3ccco3)cc2c1	2	-3	23	88*	-23	75*	39*
CCOC(=O)c1c(-c2ccccc2)c2cc(OC)ccc2n1CCCN(C)C	2	3	-5	0	5	.	.
COc1ccc(OC)c(N(C)S(=O)(=O)c2cc3c(cc2C)NC(=O)CO3)c1	-1	12	10	14	-10	.	.

Screening data (PubChem BioAssay)
